NPR1 activator: GC-A (human) enzyme activation; AID 1671463; 370,000 tested, 0.14% active; activation, % at 10 µM; P16066; HEK293 GC-A cells, cGMP TR-FRET, EC30 ANP; 0% at EC30 ANP, 100% saturating ANP; in the data active means activation above about 40%
Glyco luc inh: N-linked glycosylation inhibition; D54 ERlucT glycosylation luciferase reporter, 24 h; percent of 100 nM tunicamycin response; reporter increase, % at 12.5 µM; 360,000 tested, 0.23% active; AID 588692;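 active means mean luciferase reporter signal, scaled so untreated is 0 and the glycosylation-blocking control 100, at or above a set limit in every replicate; inconclusive means mean reaches the limit but not every replicate does; inactive means mean below the limit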;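 further: luciferase carries N-glycosylation sites so blocking glycosylation raises the light; 0% = median of neutral control wells and 100% = median of 100 nM tunicamycin wells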
Xi reactivation: activators of X-chromosome reactivation in mouse fibroblasts; activation, % at 7.58 µM; 360,000 tested, 0.055% active; AID 743238; XiGFP mouse fibroblasts, % GFP-positive cells imaging, 3 d; cells co-treated with 5-aza-dC sensitizer; scaled so ellipticine positive control = 100%;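 active means mean normalized replicate activation at least 10% and every replicate at or above 10%; inconclusive means only one of the two criteria met; inactive means mean below 10% and not all replicates reach 10%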;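 further: 0% = median of on-plate neutral control wells and 100% = ellipticine 6 µM median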
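Material: XiGFP fibroblasts, SV40-immortalized; Buffer or medium: DMEM containing 5-aza-dC; Compound dosing: single point; Times: 3 days compound exposure.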
CaV13 FRET inh: Primary screen for inhibitors of IQ motif and Ca2+-dependent inactivation inhibitor domain binding in CACNA1D, Förster resonance energy transfer in living cells, …; HEK cells, CFP/YFP FRET ICDI-IQ, plate reader, 10 min; percent FRET-ratio fall versus neutral wells; inhibition, % at 12.3 µM; 340,000 tested, 0.098% active; AID 743397;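 active means mean replicate inhibition of at least 30% and at least 1% of replicates passing that level; inconclusive means only one of the two criteria is met; inactive means neither criterion is met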;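 further: 0% = median of the neutral control wells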
Vif imaging: inhibitors of HIV Vif; HEK293T cells, Vif self-association by quenched fluorescence, imaging, 24 h; inhibition, % at 7.49 µM; 340,000 tested, 0.35% active; AID 602346; in the data active means inhibition above about 50%, passing the limit was not always enough; inconclusive means no clear call, values can overlap the other calls; inactive means below about 31%
GC-B act: GC-B (human) receptor activation. AID 1920062. 370,000 tested, 0.11% active. activation, % at 10 µM. P20594. HEK293-GC-B cells, CNP EC30, cGMP TR-FRET; 0% at EC30 CNP, 100% saturating CNP;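 active means activation at 10 µM reaching about 35% in either raw or pattern-adjusted values, limit read from the data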
Target sequence (P20594 whole entry, looked up): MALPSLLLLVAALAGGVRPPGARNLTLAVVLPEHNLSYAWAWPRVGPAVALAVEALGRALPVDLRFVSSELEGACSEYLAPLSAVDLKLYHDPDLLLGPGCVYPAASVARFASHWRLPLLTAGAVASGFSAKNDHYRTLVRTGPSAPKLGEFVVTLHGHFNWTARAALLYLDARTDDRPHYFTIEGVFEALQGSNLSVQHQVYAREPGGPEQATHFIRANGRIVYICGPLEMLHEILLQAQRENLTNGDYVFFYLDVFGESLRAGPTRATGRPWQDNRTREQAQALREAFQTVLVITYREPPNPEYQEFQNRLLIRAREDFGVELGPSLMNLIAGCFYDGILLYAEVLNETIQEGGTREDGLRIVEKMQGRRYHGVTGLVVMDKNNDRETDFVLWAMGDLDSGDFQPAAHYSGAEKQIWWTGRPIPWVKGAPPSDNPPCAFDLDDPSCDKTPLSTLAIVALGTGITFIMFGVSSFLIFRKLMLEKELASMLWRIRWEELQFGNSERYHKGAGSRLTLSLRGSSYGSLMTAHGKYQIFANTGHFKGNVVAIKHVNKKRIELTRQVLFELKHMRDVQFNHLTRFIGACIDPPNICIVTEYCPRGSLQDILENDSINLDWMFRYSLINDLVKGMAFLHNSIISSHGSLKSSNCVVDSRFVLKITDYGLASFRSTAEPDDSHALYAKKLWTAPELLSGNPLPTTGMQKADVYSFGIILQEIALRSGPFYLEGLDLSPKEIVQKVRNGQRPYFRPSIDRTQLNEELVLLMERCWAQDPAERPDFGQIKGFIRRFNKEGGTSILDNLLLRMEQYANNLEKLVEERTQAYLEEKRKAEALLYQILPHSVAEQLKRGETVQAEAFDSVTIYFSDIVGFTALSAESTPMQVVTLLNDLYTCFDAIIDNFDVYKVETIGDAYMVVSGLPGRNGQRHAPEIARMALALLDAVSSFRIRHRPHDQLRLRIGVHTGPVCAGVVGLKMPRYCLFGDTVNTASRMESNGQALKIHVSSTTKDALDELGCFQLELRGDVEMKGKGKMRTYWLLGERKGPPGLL
Starred values were filed as active, the others as inactive; i = inactive; ? = inconclusive; . = not tested or not shown; + = active, no number. An excerpt weighted towards active compounds, which were near 0.7% of everything screened.

SMILES	NPR1 activator	Glyco luc inh	Xi reactivation	CaV13 FRET inh	Vif imaging	GC-B act
COc1ccc(CN(C)C[C@@H]2Oc3c(NC(=O)C4CCCCC4)cccc3C(=O)N([C@@H](C)CO)C[C@@H]2C)cc1	.	.	0	.	.	.
CO[C@H]1CN(C)C(=O)c2cc(NC(=O)Nc3c(C)noc3C)ccc2OC[C@H](C)N(CC2CC2)C[C@H]1C	.	.	0	.	.	.
O=c1c2ccccc2nc(/C=C/c2ccc([N+](=O)[O-])o2)n1CCCO	-10	-14	.	.	+	-9
O=C1c2cccc3c([N+](=O)[O-])ccc(c23)C(=O)N1Cc1cccnc1	28	15	20*	-250	.	16
C[C@H](CO)N1C[C@H](C)[C@@H](CN(C)C(=O)c2cccc(F)c2)Oc2cc(-c3ccncc3)ccc2S1(=O)=O	.	.	-1	.	.	.
COC(=O)[C@H]1[C@H](CO)[C@H]2Cn3c(ccc(-c4ccccc4)c3=O)[C@H]2N1S(C)(=O)=O	.	.	0	.	.	.
Nc1nc(=S)c2ncn(C3OC(CO)C(O)C3O)c2[nH]1 (stereo not drawn)	13	66*	0	-20	8	14
Cc1ccc(S(=O)(=O)Nc2ccc3c(c2)n(C)c(=O)n3C)cc1	0	65*	0	-3	9	4
CC(C)NC(=O)N1C[C@H]2[C@@H](c3ccccc31)[C@@H](CO)N2C(=O)c1ccccc1	.	.	0	.	.	.
Cc1cc(C)c(C)c(S(=O)(=O)N2CCCCC2C(=O)O)c1C (stereo not drawn)	2	1	0	-5	55*	-7
CCC(=O)N(C)C[C@@H]1Oc2cc(-c3cncnc3)ccc2S(=O)(=O)N([C@H](C)CO)C[C@H]1C	.	.	-1	.	.	.
Cn1nc(C(F)(F)F)c(/C=N/OC(=O)c2ccccc2)c1SCc1ccc(Cl)cc1	4	73*	.	-4	-9	0
CCCC(=O)NC1=C(Cl)C(=O)c2ccccc2C1=O	6	-3	4	-2	98*	-11
COc1ccc(C(=O)Nc2cc(OC)c(Cl)cc2OC)cc1	-4	3	0	-2	3	0
c1ccc(-c2cc(NCCN3CCCCC3)c3ccccc3n2)cc1	9	71*	0	-18	-20	4
COc1ccc(C(=O)NCCN(C)C)c2nc3ccccc3cc12	-35	54*	0	-9	13	-19
CC(=O)Nc1sc(N/N=C/c2ccc(O)cc2)nc1-c1ccc(C)cc1	0	2	0	-6	-20	4
CC(C)C1N=C(c2ccc3c(c2)OCO3)CC(c2ccccc2O)N1 (stereo not drawn)	-11	37*	.	-8	0	-7
CCn1nc(C)c(/C=N/NC(=O)Cn2nnc(N)n2)c1C	-2	1	0	-5	59*	1
O=C(N[C@H]1CC[C@@H](CC(=O)N2CCC(Cc3ccccc3)CC2)O[C@@H]1CO)c1cnccn1	.	.	0	.	.	.
CCOc1cc(/C=C2\C(=O)ON=C2c2ccccc2)ccc1OC	29	10	0	-17	2	10
CC(=NNc1nc2ccccc2o1)c1cc2ccccc2cn1	3	-13	73*	-10	36	-4
COc1ccc2c3c([nH]c2c1)[C@@H](CO)N(Cc1cccc(Cl)c1)CC31CCN(C(C)=O)CC1	.	.	0	.	.	.
Cc1cccc(CN(C)C[C@@H]2Oc3ncc(C#Cc4ccccc4)cc3C(=O)N([C@H](C)CO)C[C@@H]2C)c1	.	.	15*	.	.	.
CCc1c2c(nc3ccc(OC(=O)N4CCC(N5CCCCC5)CC4)cc13)-c1cc3c(c(=O)n1C2)COC(=O)[C@]3(O)CC	18	-7	1	-4	-2	7
SMILES	NPR1 activator	Glyco luc inh	Xi reactivation	CaV13 FRET inh	Vif imaging	GC-B act
Cc1nc(NC(=O)CCl)sc1C(=O)N(C)C	0	-5	0	4	8	2
O=C(O)C[C@H]1CC[C@@H](NC(=O)CCN2CCCCC2)[C@@H](CO)O1	.	.	0	.	.	.
COC1=C(OC)C(=O)C(Sc2ccc3ccccc3c2)=CC1=O	40*	3	5	-2	3	20
c1ccc(CNc2nc(-c3cccs3)nc3ccccc23)nc1	5	6	0	-3	-4	0
CC(=O)Nc1ccc(SCC(=O)NC(=O)c2ccc(S(=O)(=O)N(C)C)cc2)cc1	0	4	0	-6	83*	1
Cc1noc(C)c1NC(=O)N(C)C[C@@H]1Oc2c(NS(C)(=O)=O)cccc2C(=O)N([C@@H](C)CO)C[C@@H]1C	.	.	0	.	.	.
O=C(NCC(F)(F)F)[C@H]1[C@H](CO)[C@H]2Cn3c(cccc3=O)[C@H]2N1Cc1cccc(F)c1	.	.	1	.	.	.
CCCCN(C)C1=CC2=CC(=C(C#N)C#N)CCC2CC1 (stereo not drawn)	1	2	?	-6	-2	-8
Cc1ccc(-c2cnc3c(c2)C(=O)N([C@@H](C)CO)C[C@@H](C)[C@H](CN(C)Cc2ccccc2C(=O)O)O3)cc1	.	.	0	.	.	.
C[C@@H]1CCCCO[C@H](CN(C)S(=O)(=O)c2ccccc2)[C@@H](C)CN([C@H](C)CO)C(=O)c2cc(NS(=O)(=O)c3cn(C)cn3)ccc2O1	.	.	0	.	.	.
O=C(Nc1c2ccccc2nc2ccccc12)C(Cl)(Cl)Cl	.	93*	.	.	-14	.
CO[C@@H]1CN(C)C(=O)c2ccc(NC(=O)C3CC3)cc2OC[C@H](C)N(C(=O)NC(C)C)C[C@@H]1C	.	.	0	.	.	.
CC1CCC(NC(=O)N(CCCl)N=O)CC1 (stereo not drawn)	2	?	0	-5	59*	2
Cc1ccc(C(=O)N/C(=C\c2sccc2C)C(=O)NCc2ccco2)cc1	-2	2	.	-5	51*	2
O=C(NNC1CC(=O)N(c2cccc(Cl)c2)C1=O)c1cccs1 (stereo not drawn)	0	1	0	-5	53*	1
CO[C@H]1CN(C)C(=O)c2cc(NS(C)(=O)=O)ccc2OC[C@H](C)NC[C@H]1C	.	.	0	.	.	.
CC1CN(c2ccc([N+](=O)[O-])c(NCCOc3ccccc3)c2)CCN1 (stereo not drawn)	44*	0	0	-3	16	22
CCCOC(=O)CSc1nnc(-c2ccc(Cl)cc2Cl)o1	63*	1	.	-7	0	-4
COc1ccc(OCCNc2cc(N3CCCCC3)ccc2[N+](=O)[O-])cc1	4	-1	.	-4	-3	0

Screening data from PubChem BioAssay.
